Data published in ChEMBL document CHEMBL5247578, “Effective synthesis of benzimidazoles-imidazo[1,2-a]pyrazine conjugates: A comparative study of mono-and bis-benzimidazoles for antitumor activity” (Eur J Med Chem, 2019).

Experiment: n-Octanol/phosphate buffer partition coefficient, logP of the compound at pH 7.4 incubated for 85 mins by shake-flask method
Assay type: physicochemical
Procedure, shortened: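 Octanol–water partition by shake-flask: n-octanol with 0.15 M phosphate buffer pH 7.4 at 10:1 volumes. Buffer-phase absorbance read before mixing, then shaken 50 min and centrifuged at 2500 rpm for 35 min. Buffer absorbance read again; P = (Ai−Af)/Af × Vw/Vo.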

| SMILES | logD at 1.417 h |
| --- | --- |
| Cc1cccc(-c2cn3ccnc3c(-c3ccc4ncn(C5CCCCC5)c4c3)n2)c1 | 1.87 |
| CCc1ccc(-c2cn3ccnc3c(-c3ccc4ncn(C5CCCCC5)c4c3)n2)cc1 | 1.66 |
